# Measurements from article PMC12502093 (RSC Advances, 2025).
# What was measured:
# [1] = molecular target: STAT3 (Homo sapiens, UniProt P40763); assay: STAT3 tyrosine phosphorylation inhibition; type: biochemical
# [2] = system: Cyclin D1; assay: qRT-PCR gene expression in MCF7 cells: Cyclin D1; type: cell-based, human; settings: compound at IC50, 48 h, relative to β-Actin, vs control
# Procedure, shortened: (§1)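 MCF7 cells (3 × 10^4 per well) were treated 48 h with test compound. Total RNA was column-extracted and reverse-transcribed to first-strand cDNA. SYBR Green qPCR ran 95 °C 10 min, then 40 cycles of 95 °C 15 s, 60 °C 30 s, 72 °C 30 s. Expression was normalised to β-Actin by 2−ΔΔCT relative to untreated control. Data are mean ± SEM; Student's t-test, P < 0.05.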
# [3] = system: C. albicans ATCC 10231; assay: Agar well diffusion test; type: cell-based; settings: AWDT
# [4] = molecular target: T1, S. aureus DNA gyrase (Staphylococcus aureus, UniProt P0A0K8); assay: S. aureus DNA gyrase supercoiling assay; type: biochemical
# T1 sequence (P0A0K8 whole entry): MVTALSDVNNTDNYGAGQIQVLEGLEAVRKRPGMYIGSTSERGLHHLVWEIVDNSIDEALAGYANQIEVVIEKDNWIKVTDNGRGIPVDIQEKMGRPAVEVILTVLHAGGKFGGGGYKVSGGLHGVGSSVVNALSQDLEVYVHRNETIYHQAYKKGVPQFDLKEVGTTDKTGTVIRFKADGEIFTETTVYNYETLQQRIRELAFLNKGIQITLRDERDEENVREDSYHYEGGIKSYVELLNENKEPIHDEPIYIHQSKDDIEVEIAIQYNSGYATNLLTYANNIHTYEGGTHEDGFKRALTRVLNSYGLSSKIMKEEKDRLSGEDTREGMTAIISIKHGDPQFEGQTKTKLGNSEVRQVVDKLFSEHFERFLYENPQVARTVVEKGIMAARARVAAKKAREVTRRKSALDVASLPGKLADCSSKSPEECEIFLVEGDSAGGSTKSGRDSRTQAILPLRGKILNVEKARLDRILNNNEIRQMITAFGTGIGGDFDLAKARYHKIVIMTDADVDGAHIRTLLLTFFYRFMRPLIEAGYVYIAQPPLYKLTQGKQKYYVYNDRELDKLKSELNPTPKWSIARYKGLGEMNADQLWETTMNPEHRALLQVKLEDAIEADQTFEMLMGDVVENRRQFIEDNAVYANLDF
# T1 sequence (P20831 whole entry partner): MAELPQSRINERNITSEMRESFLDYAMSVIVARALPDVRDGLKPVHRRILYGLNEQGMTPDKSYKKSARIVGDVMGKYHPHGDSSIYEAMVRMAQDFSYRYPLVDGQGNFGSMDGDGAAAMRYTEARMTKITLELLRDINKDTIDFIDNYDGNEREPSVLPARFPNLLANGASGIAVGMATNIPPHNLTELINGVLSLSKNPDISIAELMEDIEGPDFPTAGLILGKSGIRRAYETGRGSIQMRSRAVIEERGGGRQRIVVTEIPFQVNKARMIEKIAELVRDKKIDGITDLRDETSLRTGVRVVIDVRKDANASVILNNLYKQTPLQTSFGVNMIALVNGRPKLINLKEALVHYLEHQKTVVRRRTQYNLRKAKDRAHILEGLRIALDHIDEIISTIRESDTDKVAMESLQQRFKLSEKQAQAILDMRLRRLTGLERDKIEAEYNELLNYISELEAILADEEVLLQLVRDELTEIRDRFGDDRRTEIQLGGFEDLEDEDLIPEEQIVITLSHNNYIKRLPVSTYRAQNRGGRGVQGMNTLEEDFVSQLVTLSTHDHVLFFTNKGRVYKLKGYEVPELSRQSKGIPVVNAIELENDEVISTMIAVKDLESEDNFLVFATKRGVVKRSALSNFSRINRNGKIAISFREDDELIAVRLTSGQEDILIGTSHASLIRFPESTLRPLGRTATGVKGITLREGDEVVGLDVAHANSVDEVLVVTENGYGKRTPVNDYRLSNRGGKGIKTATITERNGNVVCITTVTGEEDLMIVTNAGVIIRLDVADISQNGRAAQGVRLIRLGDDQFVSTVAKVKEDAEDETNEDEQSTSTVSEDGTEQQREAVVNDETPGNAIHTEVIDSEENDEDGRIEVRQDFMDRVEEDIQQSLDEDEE
# [5] = molecular target: T2, S. aureus topoisomerase IV (Staphylococcus aureus, UniProt P0C1S7); assay: S. aureus topoisomerase IV decatenation assay; type: biochemical
# T2 sequence (P0C1S7 whole entry, the tested form may be a part): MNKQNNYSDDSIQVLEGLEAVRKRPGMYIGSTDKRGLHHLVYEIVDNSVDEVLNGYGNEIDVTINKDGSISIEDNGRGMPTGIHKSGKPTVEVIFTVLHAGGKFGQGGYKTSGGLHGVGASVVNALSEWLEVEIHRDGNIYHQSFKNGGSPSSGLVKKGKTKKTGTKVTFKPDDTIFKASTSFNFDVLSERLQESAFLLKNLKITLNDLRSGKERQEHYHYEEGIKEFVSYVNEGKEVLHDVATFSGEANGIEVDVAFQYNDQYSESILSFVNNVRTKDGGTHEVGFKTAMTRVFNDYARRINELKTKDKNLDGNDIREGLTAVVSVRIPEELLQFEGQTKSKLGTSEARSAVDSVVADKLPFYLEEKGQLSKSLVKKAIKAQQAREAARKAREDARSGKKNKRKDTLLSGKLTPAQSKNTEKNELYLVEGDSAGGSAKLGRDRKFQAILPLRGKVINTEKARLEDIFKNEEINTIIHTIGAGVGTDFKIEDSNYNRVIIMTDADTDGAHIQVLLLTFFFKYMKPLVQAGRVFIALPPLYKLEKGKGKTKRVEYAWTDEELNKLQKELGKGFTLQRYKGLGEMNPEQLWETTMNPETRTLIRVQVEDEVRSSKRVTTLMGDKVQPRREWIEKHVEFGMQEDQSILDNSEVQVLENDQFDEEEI
# T2 sequence (P0C1U9 whole entry partner, the tested form may be a part): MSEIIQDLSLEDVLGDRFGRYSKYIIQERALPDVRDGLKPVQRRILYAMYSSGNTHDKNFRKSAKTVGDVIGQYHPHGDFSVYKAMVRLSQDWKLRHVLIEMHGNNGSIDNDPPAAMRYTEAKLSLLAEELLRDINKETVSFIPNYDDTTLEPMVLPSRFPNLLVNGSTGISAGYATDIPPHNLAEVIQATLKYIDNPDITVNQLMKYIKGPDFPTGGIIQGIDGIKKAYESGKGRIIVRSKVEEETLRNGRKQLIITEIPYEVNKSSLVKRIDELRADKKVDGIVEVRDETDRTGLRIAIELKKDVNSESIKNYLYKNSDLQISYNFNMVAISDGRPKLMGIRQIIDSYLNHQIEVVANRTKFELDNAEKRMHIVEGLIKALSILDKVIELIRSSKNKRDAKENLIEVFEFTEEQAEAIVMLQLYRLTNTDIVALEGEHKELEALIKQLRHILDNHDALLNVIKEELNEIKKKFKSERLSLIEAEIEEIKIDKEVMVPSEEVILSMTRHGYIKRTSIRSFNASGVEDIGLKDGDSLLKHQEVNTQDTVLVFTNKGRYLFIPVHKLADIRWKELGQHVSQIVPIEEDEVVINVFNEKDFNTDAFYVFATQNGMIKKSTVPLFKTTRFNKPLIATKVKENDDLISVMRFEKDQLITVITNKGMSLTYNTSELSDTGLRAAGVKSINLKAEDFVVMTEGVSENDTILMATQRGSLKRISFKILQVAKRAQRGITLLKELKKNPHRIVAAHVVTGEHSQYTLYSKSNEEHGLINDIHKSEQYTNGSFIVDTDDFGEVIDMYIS
# [6] = system: A. flavus isolate; assay: Agar well diffusion test; type: cell-based; settings: AWDT
# Procedure, shortened: (§2)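 Agar well diffusion. Test compounds were placed in wells on agar inoculated with the reference strain or isolate. After incubation, inhibition zone diameters were measured in mm with a caliper. Runs were in triplicate and the zone averaged. Scale: 0 = no inhibition; 0–6 mm (−); 7–11 mm (+); 12–14 mm (++); 15–17 mm (+++).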
# [7] = system: STAT3; assay: qRT-PCR gene expression in MCF7 cells: STAT3; type: cell-based, human; settings: compound at IC50, 48 h, relative to β-Actin, vs control
# Procedure, shortened: as §1
# [8] = system: BAX; assay: qRT-PCR gene expression in MCF7 cells: BAX; type: cell-based, human; settings: compound at IC50, 48 h, relative to β-Actin, vs control
# Procedure, shortened: as §1
# [9] = system: E. coli O157 ATCC 700728; assay: Agar well diffusion test; type: cell-based; settings: AWDT
# Procedure, shortened: as §2
# [10] = system: MCF7 cells; assay: Neutral red uptake cytotoxicity assay, MCF7; type: cell-based, human
# Procedure, shortened: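 Neutral red uptake. Log-phase cells were grown in DMEM with 10% FBS at 37 °C, 5% CO2, at 10^4 cells/well. They were exposed 48 h to 12.5, 25, 50 and 100 μM test compound (DMSO final <0.2%), then given neutral red medium for 2 h and washed with DPBS. Dye was extracted with 1% acetic acid/50% ethanol and read at 450/630 nm. IC50 came from log concentration versus intensity, three runs averaged. SI = MDCK IC50 / MCF7 IC50.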
# [11] = molecular target: T2, S. aureus topoisomerase IV; assay: S. aureus topoisomerase IV ATPase assay; type: biochemical
# [12] = system: S. aureus ATCC 25923; assay: Agar well diffusion test; type: cell-based; settings: AWDT
# Procedure, shortened: as §2
# [13] = system: IL6; assay: qRT-PCR gene expression in MCF7 cells: IL6; type: cell-based, human; settings: compound at IC50, 48 h, relative to β-Actin, vs control
# Procedure, shortened: as §1
# [14] = molecular target: T1, S. aureus DNA gyrase; assay: S. aureus DNA gyrase ATPase assay; type: biochemical
# [15] = system: C. albicans ATCC 10231; assay: Minimum inhibitory concentration, C. albicans; type: cell-based; settings: Candida albicans, ATCC10231, read-out: MIC (mg mL^−1)
# Procedure, shortened: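 MIC was determined by a previously reported method for compounds selected from the well-diffusion screen and is expressed in mg mL−1. […] For C. albicans, 100 μL of negative cells went onto potato dextrose agar at 25 °C/72 h.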
# [16] = system: c-MYC; assay: qRT-PCR gene expression in MCF7 cells: c-MYC; type: cell-based, human; settings: compound at IC50, 48 h, relative to β-Actin, vs control
# Procedure, shortened: as §1
# Chain of STAT3 (Homo sapiens, UniProt P40763) (P40763 whole entry): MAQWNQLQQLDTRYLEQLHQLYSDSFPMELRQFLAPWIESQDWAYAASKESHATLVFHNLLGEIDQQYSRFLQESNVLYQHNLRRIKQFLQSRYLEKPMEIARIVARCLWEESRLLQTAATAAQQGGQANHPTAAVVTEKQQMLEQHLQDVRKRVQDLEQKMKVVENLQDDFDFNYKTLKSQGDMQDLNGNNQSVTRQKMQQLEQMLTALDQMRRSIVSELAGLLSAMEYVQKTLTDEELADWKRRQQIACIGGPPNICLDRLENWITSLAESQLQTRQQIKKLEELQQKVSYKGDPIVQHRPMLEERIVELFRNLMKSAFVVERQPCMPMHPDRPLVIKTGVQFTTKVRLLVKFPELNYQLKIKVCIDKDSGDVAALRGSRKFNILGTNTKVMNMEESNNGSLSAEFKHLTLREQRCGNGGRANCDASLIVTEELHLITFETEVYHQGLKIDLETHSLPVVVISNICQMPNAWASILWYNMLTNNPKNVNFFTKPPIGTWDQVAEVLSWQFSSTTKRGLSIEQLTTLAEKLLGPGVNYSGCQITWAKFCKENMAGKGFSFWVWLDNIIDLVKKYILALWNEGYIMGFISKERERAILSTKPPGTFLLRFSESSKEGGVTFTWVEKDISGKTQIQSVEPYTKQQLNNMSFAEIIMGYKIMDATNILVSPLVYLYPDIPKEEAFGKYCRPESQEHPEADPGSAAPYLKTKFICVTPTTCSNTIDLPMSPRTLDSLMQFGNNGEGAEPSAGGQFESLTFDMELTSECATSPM
smiles,measurement,setting,value
"CC(=O)c1ccc2cc(S(=O)(=O)Nc3ccc(Br)cc3)ccc2c1 [Compound 5e, 6-Acetyl-N-(4-bromophenyl)naphthalene-2-sulfonamide]",IC50,"[1]; STAT3 phosphorylation IC50 (μM) (mean ± SD), ELISA, eight dilutions 100-0.03 μM",3.01 ± 0.06 µM
same,Potency as STAT3 inhibitor relative to lead compound I,[1]; higher potency than compound I,approximately 2 fold
same,Cyclin D1 gene expression level,[2],significant reduction
same,"Zone of inhibition, inhibition scale",[3]; C. albicans ATCC 10231,+++ (15–17 mm (+++))
same,Zone of inhibition,"[3]; C. albicans ATCC 10231, average of triplicate",15 mm
same,IC50,[4],21.8 µM
same,IC50,[5],18.9 µM
same,"Zone of inhibition, inhibition scale",[6],+ (7–11 mm (+))
same,Zone of inhibition,[6]; average of triplicate,11 mm
same,STAT3 gene expression level,[7],significant reduction
same,BAX gene expression level,[8],significantly increased
same,"Zone of inhibition, inhibition scale",[9]; E. coli O157 ATCC 700728,++ (12–14 mm (++))
same,Zone of inhibition,"[9]; E. coli O157 ATCC 700728, average of triplicate",12 mm
same,IC50,"[10]; Homo sapiens, MCF7, 48 h, read-out: IC50 (μM) MCF7",43.1 µM
same,"(SI) MCF7, selectivity index",[10]; SI = IC50 MDCK cell/IC50 MCF7 cell,2.22
same,IC50,[11],5.96 µM
same,"Activity relative to ciprofloxacin, topoisomerase IV ATPase assay","[11]; S. aureus, less than ciprofloxacin",more than 3 fold
same,"Zone of inhibition, inhibition scale",[12]; S. aureus ATCC 25923,+++ (15–17 mm (+++))
same,Zone of inhibition,"[12]; S. aureus ATCC 25923, average of triplicate",16 mm
same,IL6 gene expression level,[13],significant reduction
same,IC50,[14],3.04 µM
same,MIC,[15],20 mg/mL
same,c-MYC gene expression level,[16],significant reduction
